Experimental data as given in ChEMBL document CHEMBL2176870 (J Med Chem, 2012).
Converted amounts (≈) assume the structure as drawn. The source made the active and inactive calls. The calls are words filed in the database; no cut-off is given here.

Tests used:
[1] = Toxicity in iv dosed dog administered bid for 2 weeks; assay type: organism-based, Canis lupus familiaris; details: in vivo
Procedure, shortened: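 Dogs dosed iv twice daily for 14 days; NOAEL determined, with body weight monitored.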

[2] = biological target: T1, Enoyl-[acyl-carrier-protein] reductase [NADPH] FabI (Staphylococcus aureus, UniProt Q6GI75); experiment: Inhibition of Staphylococcus aureus recombinant FabI using trans-2-octenoyl N-acetylcysteamine thioester as substrate preincubated for 60 mins
T1 sequence (Q6GI75 whole entry): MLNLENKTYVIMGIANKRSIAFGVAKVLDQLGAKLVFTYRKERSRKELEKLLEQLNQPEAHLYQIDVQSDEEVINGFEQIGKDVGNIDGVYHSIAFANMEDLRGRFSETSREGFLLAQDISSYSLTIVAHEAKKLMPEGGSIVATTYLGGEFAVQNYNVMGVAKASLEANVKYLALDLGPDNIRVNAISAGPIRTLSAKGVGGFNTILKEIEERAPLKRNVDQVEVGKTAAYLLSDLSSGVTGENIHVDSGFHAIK
Procedure, shortened: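 Recombinant S. aureus FabI (2 nM) in 50 mM ADA pH 6.5, 1 mM DTT, 0.006% Triton X-100, 50 mM NaCl. Preincubated 60 min at room temperature with 40 μM NADPH, 10 μM NADP+ and inhibitor in DMSO. Reaction started with 100 μM t-o-NAC. Inhibition versus untreated samples; IC50 by Langmuir fit.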

Neisseria meningitidis = experiment: Antibacterial activity against Neisseria meningitidis; assay type: functional
[3] = AUC (0 to infinity) in Sprague-Dawley rat brain at 2 x 50 mg/kg, iv; assay type: ADME, organism-based; parameters: time infinity, dose 50 mg/kg, route intravenous
Procedure, shortened: (§1)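 Female Sprague–Dawley rats given two iv doses of 50 mg/kg. Levels measured in plasma, liver, kidney, brain, heart and lung. Cmax reported as ng/g for tissue and ng/mL for plasma; AUC(0–∞) as ng·h/mL. Half-life is the terminal elimination value.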

Staphylococcus aureus [4] = experiment: Antibacterial activity against methicillin-resistant Staphylococcus aureus NRS385 infected in Swiss mouse; assay type: functional
Procedure, shortened: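 Murine lethal systemic infection by intraperitoneal MRSA challenge. A single subcutaneous dose was given 5 min after infection.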

Canis familiaris [5] = experiment: Toxicity in beagle dog assessed as clinical signs of toxicity up to 100 mg/kg, iv; assay type: organism-based, Canis lupus familiaris; parameters: dose 100 mg/kg, route intravenous; details: in vivo
Procedure, shortened: (§2)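 Beagle dogs given single iv infusions up to 100 mg/kg. Clinical signs and cardiovascular function, including QT interval, were monitored.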

Escherichia coli [6] = experiment: Antibacterial activity against Escherichia coli; assay type: functional
[7] = Terminal elimination half life in Sprague-Dawley rat kidney at 2 x 50 mg/kg, iv; assay type: ADME, organism-based; parameters: dose 50 mg/kg, route intravenous; details: read-out: beta t1/2 (converted); procedure, shortened: as §1
[8] = Plasma clearance in Sprague-Dawley rat plasma at 2 x 50 mg/kg, iv; assay type: ADME, organism-based; parameters: dose 50 mg/kg, route intravenous
[9] = Terminal elimination half life in Sprague-Dawley rat brain at 2 x 50 mg/kg, iv; assay type: ADME, organism-based; parameters: dose 50 mg/kg, route intravenous; details: read-out: beta t1/2 (converted); procedure, shortened: as §1
[10] = Cmax in Sprague-Dawley rat heart at 2 x 50 mg/kg, iv; assay type: ADME, organism-based; parameters: dose 50 mg/kg, route intravenous; procedure, shortened: as §1
[11] = Cytotoxicity against human HepG2 cells; assay type: cell-based; details: read-out: ED50 (the source's name)
[12] = Toxicity in iv dosed mouse; assay type: organism-based; details: in vivo
Procedure, shortened: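 Single intravenous dosing in mice; maximum tolerated dose determined.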

Albumin = Albumin (Homo sapiens, UniProt P02768); experiment: Binding affinity to human serum albumin; assay type: ADME; details: isolated protein
[13] = AUC (0 to infinity) in Sprague-Dawley rat plasma at 2 x 50 mg/kg, iv; assay type: ADME, organism-based; parameters: time infinity, dose 50 mg/kg, route intravenous; procedure, shortened: as §1
Rattus norvegicus = experiment: Toxicity in rat assessed as effect on central nervous system and respiratory functions up to 200 mg/kg, iv; assay type: organism-based; parameters: dose 200 mg/kg, route intravenous; details: in vivo
Procedure, shortened: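 Safety pharmacology in rats given single iv injections up to 200 mg/kg. Clinical signs, central nervous system effects and respiratory function were monitored.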

Staphylococcus aureus [14] = experiment: Antibacterial activity against methicillin-resistant Staphylococcus aureus NRS384; assay type: functional
Procedure, shortened: (§3)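 CLSI broth microdilution: serial 2-fold dilutions from 0.06 to 64 μg/mL in cation-adjusted Mueller–Hinton broth, inoculum 5 × 10^5 CFU/mL, 35 °C for 18 h. MIC is the lowest concentration with no visible growth.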

[15] = Toxicity in iv dosed rat administered bid for 2 weeks; assay type: organism-based; details: in vivo
Procedure, shortened: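 Rats dosed iv twice daily for 14 days. NOAEL assessed from clinical findings and from macroscopic and microscopic examination.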

[16] = Cmax in Sprague-Dawley rat plasma at 2 x 50 mg/kg, iv; assay type: ADME, organism-based; parameters: dose 50 mg/kg, route intravenous; procedure, shortened: as §1
[17] = Thermodynamic aqueous solubility of the compound at pH 7.4; assay type: physicochemical; details: buffer, read-out: Therm_solubility
Staphylococcus aureus [18] = experiment: Antibacterial activity against methicillin-resistant Staphylococcus aureus; assay type: functional
[19] = Toxicity in iv dosed rat; assay type: organism-based; details: in vivo
Procedure, shortened: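 Rats given a single intravenous dose for maximum tolerated dose. A separate 2-week study used twice-daily intravenous dosing, with NOAEL set from clinical findings and macroscopic and microscopic examination. Safety pharmacology used single intravenous injections up to 200 mg/kg, assessing central nervous system and respiratory functions.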

[20] = AUC (0 to infinity) in Sprague-Dawley rat kidney at 2 x 50 mg/kg, iv; assay type: ADME, organism-based; parameters: time infinity, dose 50 mg/kg, route intravenous; procedure, shortened: as §1
Neisseria gonorrhoeae = experiment: Antibacterial activity against Neisseria gonorrhoeae; assay type: functional
Escherichia coli [21] = experiment: Antibacterial activity against Escherichia coli C7 after 18 hrs by broth microdilution method; assay type: functional; details: C7, 18 h
Enterococcus faecalis = experiment: Antibacterial activity against Enterococcus faecalis ATCC 29212 after 18 hrs by broth microdilution method; assay type: functional; details: ATCC 29212, 18 h
Procedure, shortened: (§4)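 CLSI broth microdilution with serial 2-fold dilutions from 0.06 to 64 μg/mL. Cation-adjusted Mueller–Hinton broth, inoculum 5 × 10^5 CFU/mL, incubated at 35 °C for 18 h. MIC taken as the lowest concentration with no visible growth.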

Proteus mirabilis = experiment: Antibacterial activity against Proteus mirabilis; assay type: functional
Staphylococcus aureus [22] = experiment: Antibacterial activity against methicillin-resistant Staphylococcus aureus NRS384 assessed as killing activity at 600 to 1200 mg q6h with prolonged infusion of 2 hrs; assay type: functional, organism-based
[23] = Inhibition of cytochrome P450; assay type: ADME
[24] = Cmax in Sprague-Dawley rat liver at 2 x 50 mg/kg, iv; assay type: ADME, organism-based; parameters: dose 50 mg/kg, route intravenous; procedure, shortened: as §1
[25] = Cmax in Sprague-Dawley rat lung at 2 x 50 mg/kg, iv; assay type: ADME, organism-based; parameters: dose 50 mg/kg, route intravenous; procedure, shortened: as §1
[26] = Cmax in Sprague-Dawley rat kidney at 2 x 50 mg/kg, iv; assay type: ADME, organism-based; parameters: dose 50 mg/kg, route intravenous; procedure, shortened: as §1
[27] = AUC (0 to infinity) in Sprague-Dawley rat lung at 2 x 50 mg/kg, iv; assay type: ADME, organism-based; parameters: time infinity, dose 50 mg/kg, route intravenous; procedure, shortened: as §1
Staphylococcus aureus [28] = experiment: Antibacterial activity against methicillin-resistant Staphylococcus aureus NRS385; assay type: functional; procedure, shortened: as §3
Staphylococcus aureus [29] = experiment: Antibacterial activity against methicillin-susceptible Staphylococcus aureus; assay type: functional
Canis familiaris [30] = experiment: Toxicity in beagle dog assessed as cardiovascular functions up to 100 mg/kg, iv; assay type: organism-based, Canis lupus familiaris, Heart; parameters: dose 100 mg/kg, route intravenous; details: in vivo; procedure, shortened: as §2
Staphylococcus aureus [31] = experiment: Antibacterial activity against methicillin-resistant Staphylococcus aureus NRS382; assay type: functional; procedure, shortened: as §3
Haemophilus influenzae = experiment: Antibacterial activity against Haemophilus influenzae; assay type: functional
[32] = AUC (0 to infinity) in Sprague-Dawley rat heart at 2 x 50 mg/kg, iv; assay type: ADME, organism-based; parameters: time infinity, dose 50 mg/kg, route intravenous; procedure, shortened: as §1
Staphylococcus aureus [33] = experiment: Antibacterial activity against Staphylococcus aureus CIP54.146 after 18 hrs by broth microdilution method; assay type: functional; details: CIP54.146, 18 h; procedure, shortened: as §4
[34] = Terminal elimination half life in Sprague-Dawley rat lung at 2 x 50 mg/kg, iv; assay type: ADME, organism-based; parameters: dose 50 mg/kg, route intravenous; details: read-out: beta t1/2 (converted); procedure, shortened: as §1
[35] = Cmax in Sprague-Dawley rat brain at 2 x 50 mg/kg, iv; assay type: ADME, organism-based; parameters: dose 50 mg/kg, route intravenous; procedure, shortened: as §1

Albumin, sequence (P02768 whole entry): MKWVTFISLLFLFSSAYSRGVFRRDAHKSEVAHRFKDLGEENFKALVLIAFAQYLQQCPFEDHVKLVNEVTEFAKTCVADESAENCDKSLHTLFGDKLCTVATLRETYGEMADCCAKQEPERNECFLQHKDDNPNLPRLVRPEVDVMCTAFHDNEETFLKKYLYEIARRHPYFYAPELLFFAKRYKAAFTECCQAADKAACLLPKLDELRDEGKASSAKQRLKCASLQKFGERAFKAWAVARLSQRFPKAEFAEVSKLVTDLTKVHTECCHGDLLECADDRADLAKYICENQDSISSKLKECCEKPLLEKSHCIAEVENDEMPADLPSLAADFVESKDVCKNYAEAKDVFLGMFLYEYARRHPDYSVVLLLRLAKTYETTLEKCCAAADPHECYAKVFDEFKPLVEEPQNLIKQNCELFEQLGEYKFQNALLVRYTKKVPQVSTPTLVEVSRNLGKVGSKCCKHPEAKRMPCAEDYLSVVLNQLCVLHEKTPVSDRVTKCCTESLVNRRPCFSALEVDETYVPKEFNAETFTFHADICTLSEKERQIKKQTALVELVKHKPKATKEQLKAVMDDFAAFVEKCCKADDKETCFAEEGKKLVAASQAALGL

CCc1cc(O)c(Oc2ccc(C(N)=O)cc2F)cc1F
NOAEL at 336 h [1]: 100 mg/kg/day
IC50 [2]: 12 nM
MIC90 (Neisseria meningitidis): 0.25 µg/mL (≈ 0.852 µM)
AUC(0-inf) [3]: 27600 ng·h/mL
ED50 (Staphylococcus aureus [4]): 28.3 mg/kg
Activity (Canis familiaris [5]): Non-toxic
MIC90 (Escherichia coli [6]): 1 µg/mL (≈ 3.41 µM)
half-life [7]: 8.5 h
clearance [8]: 107 mL/min/kg
half-life [9]: 4.2 h
Cmax [10]: 42100 ng/g
CC50 [11]: > 32 µg/mL
MTD [12]: > 200 mg/kg
Activity (Albumin): 95%
AUC(0-inf) [13]: 13900 ng·h/mL
Activity (Rattus norvegicus): Non-toxic
MIC (Staphylococcus aureus [14]): 0.06 µg/mL (≈ 0.205 µM)
NOAEL at 336 h [15]: 200 mg/kg/day
Cmax [16]: 30400 ng/mL
solubility thermodynamic [17]: 20 µg/mL (≈ 68.2 µM)
MIC90 (Staphylococcus aureus [18]): 0.12 µg/mL (≈ 0.409 µM)
MTD [19]: > 200 mg/kg
AUC(0-inf) [20]: 20300 ng·h/mL
MIC90 (Neisseria gonorrhoeae): 0.25 µg/mL (≈ 0.852 µM)
MIC (Escherichia coli [21]): 0.5 µg/mL (≈ 1.7 µM)
MIC (Enterococcus faecalis): > 32 µg/mL
MIC90 (Proteus mirabilis): 2 µg/mL (≈ 6.82 µM)
Activity (Staphylococcus aureus [22]): Active
inhibition (INH) [23]: Active
Cmax [24]: 51700 ng/g
Cmax [25]: 28900 ng/g
Cmax [26]: 63000 ng/g
AUC(0-inf) [27]: 18400 ng·h/mL
MIC (Staphylococcus aureus [28]): 0.06 µg/mL (≈ 0.205 µM)
MIC90 (Staphylococcus aureus [29]): 0.06 µg/mL (≈ 0.205 µM)
Activity (Canis familiaris [30]): Non-toxic
MIC (Staphylococcus aureus [31]): 0.06 µg/mL (≈ 0.205 µM)
MIC90 (Haemophilus influenzae): 0.5 µg/mL (≈ 1.7 µM)
AUC(0-inf) [32]: 23900 ng·h/mL
MIC (Staphylococcus aureus [33]): 0.062 µg/mL (≈ 0.211 µM)
half-life [34]: 5.9 h
Cmax [35]: 37800 ng/g
